Results on two compounds are retold here after ChEMBL document CHEMBL2177043, “HIV-1 X4 activities of polycationic "viologen" based dendrimers by interaction with the chemokine receptor CXCR4: study of structure-activity relationship” (J Med Chem, 2012).

The source made the active and inactive calls. The rule behind the calls is not given here.

Series [1] has as its target T1, C-C chemokine receptor type 5 (Homo sapiens, UniProt P51681). In words: Antagonist activity against CCR5 expressed in U87.CD4.CCR5 cells assessed as inhibition of CCL3L1-induced calcium signaling incubated for 10 mins by FLIPR.
Series [2] deals with Human immunodeficiency virus 1. In words: Antiviral activity against X4 HIV1 NL4.3 infected in human PBMC assessed as inhibition of viral replication pre-incubated for 30 mins measured 5 days post infection by MTT assay. In kind it is functional, organism-based. The settings on record: Human immunodeficiency virus 1, NL4.3. The method in brief:
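Human PBMC infected with HIV-1 NL4.3. IC₅₀ is the concentration inhibiting viral replication by 50%, averaged over two independent experiments. Cytotoxicity (CC₅₀, 50% loss of PBMC viability) evaluated in the same assay.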
(In general: Tetrazolium dyes change colour on reduction, which living cells bring about.)

Series [3] deals with Human immunodeficiency virus 1. In words: Antiviral activity against X4 HIV1 NL4.3 infected in human MT4 cells assessed as inhibition of viral replication pre-incubated for 30 mins […]. The class given is functional, organism-based. Particulars: Human immunodeficiency virus 1, NL4.3, MT4.
For series [4], the target named is T2, C-X-C chemokine receptor type 4 (Homo sapiens, UniProt P61073). As to the kind of experiment: Antagonist activity against CXCR4 expressed in U87.CD.CXCR4 cells assessed as inhibition of CXCL12-induced calcium signaling incubated for 10 mins by FLIPR. The class given is functional, cell-based. The method in brief:
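U87.CD4.CXCR4 cells seeded at 2 × 10⁴/well on 0.2% gelatin the day before, loaded with 4 μM Fluo-3 AM for 45 min at 37 °C, washed, then preincubated with compounds at varied concentrations in assay buffer for 10 min at 37 °C. Challenged with 25 ng/mL CXCL12; Ca²⁺ flux followed over time by FLIPR.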

Series [5] concerns the target T2, C-X-C chemokine receptor type 4. In words: Inhibition of anti-CXCR4 mAbs clone 173 binding to CXCR4 in human SUPT1 cells incubated for 30 mins by FACS. (A flow cytometer gives signals particle by particle.)
Series [6] can be described thus: Cytotoxicity against human PBMC cells by MTT assay. The class given is cell-based.
Series [7] addresses T1, C-C chemokine receptor type 5. As to the kind of experiment: Antagonist activity against CCR5 expressed in U87.CD4.CCR5 cells assessed as inhibition of CCL3L1-induced calcium signaling incubated for 10 mins by FLIPR. The class given is functional, cell-based. The method in brief: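 U87.CD4.CCR5 cells seeded at 2 × 10⁴/well on 0.2% gelatin the day before, loaded with 4 μM Fluo-3 AM for 45 min at 37 °C, washed, then preincubated with compounds at varied concentrations in assay buffer for 10 min at 37 °C. Stimulated with 10 ng/mL LD78β (CCL3L1); Ca²⁺ flux recorded by FLIPR.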

Series [8] addresses T2, C-X-C chemokine receptor type 4. In words: Inhibition of CXCL-12'AF647 binding to CXCR4 in human SUPT1 cells incubated for 15 mins by FACS. In kind it is cell-based. A digest of the protocol:
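SupT1 cells (high CXCR4) washed, then incubated 15 min at room temperature with compounds at varied concentrations in HBSS containing 20 mM HEPES and 0.2% BSA, pH 7.4. CXCL12-AF647 added at 25 ng/mL final for 30 min at room temperature. Cells washed, fixed in 1% paraformaldehyde, and read by flow cytometry on FL4.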

For series [9] the target is unchanged. In words: Inhibition of anti-CXCR4 mAbs clone 12G5 binding to CXCR4 in human SUPT1 cells incubated for 30 mins by FACS.
A short description of series [10]: Cytotoxicity against human MT4 cells by MTT assay. In kind it is cell-based.
The target of series [11] is T1, C-C chemokine receptor type 5. As to the kind of experiment: Agonist activity against CCR5 expressed in U87.CD4.CCR5 cells assessed as stimulation of calcium signaling incubated for 10 mins by FLIPR.
Series [12] addresses T2, C-X-C chemokine receptor type 4. As to the kind of experiment: Inhibition of anti-CXCR4 mAbs clone 1D9 binding to CXCR4 in human SUPT1 cells incubated for 30 mins by FACS.
Series [13] shares this target. In words: Agonist activity against CXCR4 expressed in U87.CD.CXCR4 cells assessed as stimulation of calcium signaling incubated for 10 mins by FLIPR. The class given is functional, cell-based. The method in brief:
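U87.CD4 cells stably carrying CXCR4 or CCR5, trypsinized and seeded at 2 × 10⁴ cells/well on 0.2% gelatin the day before. Loaded with Fluo-3 AM (4 μM, 45 min, 37 °C), washed, then exposed to test agents alone at varied concentrations in assay buffer for 10 min at 37 °C. Cytosolic Ca²⁺ rise monitored over time by FLIPR to detect any agonist-triggered signal.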

T2 sequence (P61073 whole entry): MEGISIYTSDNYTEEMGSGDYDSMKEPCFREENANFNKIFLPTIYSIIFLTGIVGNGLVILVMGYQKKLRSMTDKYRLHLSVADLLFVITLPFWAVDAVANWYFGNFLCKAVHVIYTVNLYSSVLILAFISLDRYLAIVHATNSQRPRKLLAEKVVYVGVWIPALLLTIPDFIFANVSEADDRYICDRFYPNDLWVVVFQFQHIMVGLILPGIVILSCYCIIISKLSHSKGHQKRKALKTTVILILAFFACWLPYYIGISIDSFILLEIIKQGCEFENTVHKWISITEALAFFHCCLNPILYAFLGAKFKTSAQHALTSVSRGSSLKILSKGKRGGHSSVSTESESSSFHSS
T1 sequence (P51681 whole entry, looked up): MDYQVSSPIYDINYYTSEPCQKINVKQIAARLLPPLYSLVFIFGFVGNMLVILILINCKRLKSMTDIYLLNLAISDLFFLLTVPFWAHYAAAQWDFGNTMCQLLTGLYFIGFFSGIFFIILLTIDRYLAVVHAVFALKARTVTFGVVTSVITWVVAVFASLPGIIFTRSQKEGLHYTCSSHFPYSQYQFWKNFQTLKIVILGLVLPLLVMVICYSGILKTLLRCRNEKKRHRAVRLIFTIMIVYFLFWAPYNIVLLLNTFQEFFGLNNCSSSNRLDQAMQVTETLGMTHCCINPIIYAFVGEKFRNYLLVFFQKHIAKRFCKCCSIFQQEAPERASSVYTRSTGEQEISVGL

By IC50 is commonly meant the concentration that inhibits the measured activity by half. What is called CC50 is the concentration giving 50% cytotoxicity. For the compound `Cc1cn(CCC[n+]2ccc(-c3cc[n+](Cc4cc(C[n+]5ccc(-c6cc[n+](CCCn7cc(C)c(=O)[nH]c7=O)cc6)cc5)cc(C[n+]5ccc(-c6cc[n+](Cc7cc(C[n+]8ccc(-c9cc[n+](Cc%10cc(C[n+]%11ccc(-c%12cc[n+](CCCn%13cc(C)c(=O)[nH]c%13=O)cc%12)cc%11)cc(C[n+]%11ccc(-c%12cc[n+](CCCn%13cc(C)c(=O)[nH]c%13=O)cc%12)cc%11)c%10)cc9)cc8)cc(C[n+]8ccc(-c9cc[n+](Cc%10cc(C[n+]%11ccc(-c%12cc[n+](Cc%13cc(C[n+]%14ccc(-c%15cc[n+](Cc%16cc(C[n+]%17ccc(-c%18cc[n+](CCCn%19cc(C)c(=O)[nH]c%19=O)cc%18)cc%17)cc(C[n+]%17ccc(-c%18cc[n+](CCCn%19cc(C)c(=O)[nH]c%19=O)cc%18)cc%17)c%16)cc%15)cc%14)cc(C[n+]%14ccc(-c%15cc[n+](Cc%16cc(C[n+]%17ccc(-c%18cc[n+](CCCn%19cc(C)c(=O)[nH]c%19=O)cc%18)cc%17)cc(C[n+]%17ccc(-c%18cc[n+](CCCn%19cc(C)c(=O)[nH]c%19=O)cc%18)cc%17)c%16)cc%15)cc%14)c%13)cc%12)cc%11)cc(C[n+]%11ccc(-c%12cc[n+](Cc%13cc(C[n+]%14ccc(-c%15cc[n+](Cc%16cc(C[n+]%17ccc(-c%18cc[n+](CCCn%19cc(C)c(=O)[nH]c%19=O)cc%18)cc%17)cc(C[n+]%17ccc(-c%18cc[n+](CCCn%19cc(C)c(=O)[nH]c%19=O)cc%18)cc%17)c%16)cc%15)cc%14)cc(C[n+]%14ccc(-c%15cc[n+](Cc%16cc(C[n+]%17ccc(-c%18cc[n+](CCCn%19cc(C)c(=O)[nH]c%19=O)cc%18)cc%17)cc(C[n+]%17ccc(-c%18cc[n+](CCCn%19cc(C)c(=O)[nH]c%19=O)cc%18)cc%17)c%16)cc%15)cc%14)c%13)cc%12)cc%11)c%10)cc9)cc8)c7)cc6)cc5)c4)cc3)cc2)c(=O)[nH]c1=O.F[P-](F)(F)(F)(F)F.F[P-](F)(F)(F)(F)F.F[P-](F)(F)(F)(F)F.F[P-](F)(F)(F)(F)F.F[P-](F)(F)(F)(F)F.F[P-](F)(F)(F)(F)F.F[P-](F)(F)(F)(F)F.F[P-](F)(F)(F)(F)F.F[P-](F)(F)(F)(F)F.F[P-](F)(F)(F)(F)F.F[P-](F)(F)(F)(F)F.F[P-](F)(F)(F)(F)F.F[P-](F)(F)(F)(F)F.F[P-](F)(F)(F)(F)F.F[P-](F)(F)(F)(F)F.F[P-](F)(F)(F)(F)F.F[P-](F)(F)(F)(F)F.F[P-](F)(F)(F)(F)F.F[P-](F)(F)(F)(F)F.F[P-](F)(F)(F)(F)F.F[P-](F)(F)(F)(F)F.F[P-](F)(F)(F)(F)F.F[P-](F)(F)(F)(F)F.F[P-](F)(F)(F)(F)F.F[P-](F)(F)(F)(F)F.F[P-](F)(F)(F)(F)F.F[P-](F)(F)(F)(F)F.F[P-](F)(F)(F)(F)F.F[P-](F)(F)(F)(F)F.F[P-](F)(F)(F)(F)F.F[P-](F)(F)(F)(F)F.F[P-](F)(F)(F)(F)F.F[P-](F)(F)(F)(F)F.F[P-](F)(F)(F)(F)F.F[P-](F)(F)(F)(F)F.F[P-](F)(F)(F)(F)F.F[P-](F)(F)(F)(F)F.F[P-](F)(F)(F)(F)F.F[P-](F)(F)(F)(F)F.F[P-](F)(F)(F)(F)F.F[P-](F)(F)(F)(F)F.F[P-](F)(F)(F)(F)F`, the inhibition result in series [1], in series [4], in series [5], in series [9] and in series [12] was “Dose-dependent effect” each time. Further, the IC50 in [2] is 2.32 µg/mL; in [3], 1.5 µg/mL; in [4], 38.3 nM; in [5], 191 nM; in series [7] it was 1750 nM; in [8] it was 124 nM. Moreover, the IC50 in [9] is 178 nM; in [12], 233 nM. The CC50 in series [6] stood at 20 µg/mL; in series [10], 9 µg/mL. Besides, the result in series [11] and in series [13] was inactive.

As to `CC[n+]1ccc(-c2cc[n+](Cc3cc(C[n+]4ccc(-c5cc[n+](CC)cc5)cc4)cc(C[n+]4ccc(-c5cc[n+](Cc6cc(C[n+]7ccc(-c8cc[n+](Cc9cc(C[n+]%10ccc(-c%11cc[n+](CC)cc%11)cc%10)cc(C[n+]%10ccc(-c%11cc[n+](CC)cc%11)cc%10)c9)cc8)cc7)cc(C[n+]7ccc(-c8cc[n+](Cc9cc(C[n+]%10ccc(-c%11cc[n+](Cc%12cc(C[n+]%13ccc(-c%14cc[n+](Cc%15cc(C[n+]%16ccc(-c%17cc[n+](CC)cc%17)cc%16)cc(C[n+]%16ccc(-c%17cc[n+](CC)cc%17)cc%16)c%15)cc%14)cc%13)cc(C[n+]%13ccc(-c%14cc[n+](Cc%15cc(C[n+]%16ccc(-c%17cc[n+](CC)cc%17)cc%16)cc(C[n+]%16ccc(-c%17cc[n+](CC)cc%17)cc%16)c%15)cc%14)cc%13)c%12)cc%11)cc%10)cc(C[n+]%10ccc(-c%11cc[n+](Cc%12cc(C[n+]%13ccc(-c%14cc[n+](Cc%15cc(C[n+]%16ccc(-c%17cc[n+](CC)cc%17)cc%16)cc(C[n+]%16ccc(-c%17cc[n+](CC)cc%17)cc%16)c%15)cc%14)cc%13)cc(C[n+]%13ccc(-c%14cc[n+](Cc%15cc(C[n+]%16ccc(-c%17cc[n+](CC)cc%17)cc%16)cc(C[n+]%16ccc(-c%17cc[n+](CC)cc%17)cc%16)c%15)cc%14)cc%13)c%12)cc%11)cc%10)c9)cc8)cc7)c6)cc5)cc4)c3)cc2)cc1.F[P-](F)(F)(F)(F)F.F[P-](F)(F)(F)(F)F.F[P-](F)(F)(F)(F)F.F[P-](F)(F)(F)(F)F.F[P-](F)(F)(F)(F)F.F[P-](F)(F)(F)(F)F.F[P-](F)(F)(F)(F)F.F[P-](F)(F)(F)(F)F.F[P-](F)(F)(F)(F)F.F[P-](F)(F)(F)(F)F.F[P-](F)(F)(F)(F)F.F[P-](F)(F)(F)(F)F.F[P-](F)(F)(F)(F)F.F[P-](F)(F)(F)(F)F.F[P-](F)(F)(F)(F)F.F[P-](F)(F)(F)(F)F.F[P-](F)(F)(F)(F)F.F[P-](F)(F)(F)(F)F.F[P-](F)(F)(F)(F)F.F[P-](F)(F)(F)(F)F.F[P-](F)(F)(F)(F)F.F[P-](F)(F)(F)(F)F.F[P-](F)(F)(F)(F)F.F[P-](F)(F)(F)(F)F.F[P-](F)(F)(F)(F)F.F[P-](F)(F)(F)(F)F.F[P-](F)(F)(F)(F)F.F[P-](F)(F)(F)(F)F.F[P-](F)(F)(F)(F)F.F[P-](F)(F)(F)(F)F.F[P-](F)(F)(F)(F)F.F[P-](F)(F)(F)(F)F.F[P-](F)(F)(F)(F)F.F[P-](F)(F)(F)(F)F.F[P-](F)(F)(F)(F)F.F[P-](F)(F)(F)(F)F.F[P-](F)(F)(F)(F)F.F[P-](F)(F)(F)(F)F.F[P-](F)(F)(F)(F)F.F[P-](F)(F)(F)(F)F.F[P-](F)(F)(F)(F)F.F[P-](F)(F)(F)(F)F`, the inhibition result in [1], in [4], in [5], in [9] and in [12] was “Dose-dependent effect” each time. Also, the IC50 in [2] was 1.07 µg/mL; in [3] it was 1.4 µg/mL; in [4] it was 89.1 nM; in series [5], 108 nM; in series [7], 542 nM; in series [8], 101 nM. Further, the IC50 in [9] was 111 nM; in series [12], 180 nM. Further, the values for the half-maximal cytotoxic concentration (CC50) in series [6] and in series [10] were 20 µg/mL and 9 µg/mL, respectively. The result in series [11] and in [13] was inactive.
